Drawing on ChEMBL document CHEMBL1138053, “Design, synthesis, and structure-activity relationships of thieno[2,3-b]pyridin-4-one derivatives as a novel class of potent, orally active, non-peptide luteinizing hormone-releasing hormone receptor antagonists” (J Med Chem, 2006), this text covers IC50, inhibition and logD for 40 compounds.

The structures appear in SMILES notation. Bounds are passed on as bounds.

Broadly, the IC50 is the concentration that gives 50% inhibition. By inhibition is commonly meant the percentage by which the read-out fell short of the control. For orientation: logD means lipophilicity at a set pH, counting ionised and neutral species. The low end stands for a more hydrophilic compound, the high end for a more lipophilic compound.

The target of series [1] is T1, Gonadotropin-releasing hormone receptor (Homo sapiens, UniProt P30968).
T1 sequence (P30968 whole entry): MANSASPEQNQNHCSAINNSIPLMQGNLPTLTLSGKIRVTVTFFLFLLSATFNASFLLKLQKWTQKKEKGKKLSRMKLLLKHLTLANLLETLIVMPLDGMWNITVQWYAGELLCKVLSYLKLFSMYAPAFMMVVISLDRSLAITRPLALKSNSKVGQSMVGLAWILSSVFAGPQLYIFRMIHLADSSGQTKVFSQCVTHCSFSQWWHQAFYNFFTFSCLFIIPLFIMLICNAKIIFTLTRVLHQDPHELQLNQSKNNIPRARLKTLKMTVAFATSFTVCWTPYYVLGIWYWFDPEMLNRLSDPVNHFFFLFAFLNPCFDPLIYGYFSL
Description: Inhibition of [125I]leuprorelin binding to human recombinant LHRH receptor expressed in CHO cells. The series is classed as cell-based.

Series [2] addresses T2, Gonadotropin-releasing hormone receptor (Homo sapiens) (UniProt P30968).
T2 sequence (whole entry): T1 sequence (P30968 whole entry)
The experiment in a line: Inhibition of [125I]leuprorelin binding to human recombinant LHRH receptor at 20 uM. Put shortly:
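Membranes (0.2 mg/mL) from CHO cells stably expressing cloned human LHRH receptor, incubated 60 min at 25 °C with [125I]leuprorelin and test compound in Tris buffer pH 7.5 containing EDTA, BSA, NaN3 and protease inhibitors. Bound ligand separated by filtration on PEI-coated glass-fibre filters. Nonspecific binding taken with 1 µM unlabelled leuprorelin.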

Series [3] in a line: Distribution coefficient, log D of the compound. As to conditions: octanol/water.
The target of series [4] is T3, Gonadotropin-releasing hormone receptor (Rattus norvegicus, UniProt P30969).
T3 sequence (P30969 whole entry): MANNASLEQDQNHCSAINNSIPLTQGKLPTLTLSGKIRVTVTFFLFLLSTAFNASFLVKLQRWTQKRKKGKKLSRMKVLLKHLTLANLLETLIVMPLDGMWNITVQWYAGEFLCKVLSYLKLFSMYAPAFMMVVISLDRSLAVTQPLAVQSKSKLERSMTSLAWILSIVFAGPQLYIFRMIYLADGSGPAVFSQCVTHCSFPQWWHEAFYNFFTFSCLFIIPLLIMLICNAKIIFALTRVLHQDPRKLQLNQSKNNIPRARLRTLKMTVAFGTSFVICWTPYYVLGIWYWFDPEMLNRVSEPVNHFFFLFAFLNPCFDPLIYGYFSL
The experiment in a line: Inhibition of [125I]leuprorelin binding to rat anterior pituitary LHRH receptor.

Series [5] has as its target T1, Gonadotropin-releasing hormone receptor. Description: Inhibition of LHRH-stimulated arachidonic acid release in CHO cells expressing human LHRH receptor. It counts as functional, cell-based. Put shortly: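 CHO cells stably expressing human or monkey LHRH receptor, seeded at 4 × 10⁴ cells/well and cultured 1 day, then labelled 1 day with [³H]arachidonic acid (11 kBq/well). Washed in DMEM with 20 mM HEPES and 0.2% BSA, preincubated with compound 60 min at 37 °C, then stimulated with LHRH (1 nM) for 40 min at 37 °C.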

With `CCOC(=O)c1cn(Cc2ccccc2F)c2sc(-c3ccc(OC)cc3)c(CN(C)Cc3ccccc3)c2c1=O`, the IC50 in series [1] and in series [1] (cho) was 30 nM throughout.
Consider `CC(C)C(=O)Nc1ccc(-c2sc3c(c2CN(C)Cc2ccccc2)c(=O)c(C(O)C(C)C)cn3Cc2c(F)cccc2F)cc1` (stereo unspecified), for which the IC50 in series [1] was found to be 0.4 nM.
`CCOC(=O)c1cn(Cc2ccc(OC)cc2)c2sc(-c3ccc(OC)cc3)c(CN(C)Cc3ccccc3)c2c1=O`: in series [1], the IC50 is 300 nM.
In the case of `CCOC(=O)c1cn(Cc2ccccc2OC)c2sc(-c3ccccc3OC)c(CN(C)Cc3ccccc3)c2c1=O`, in series [1], the IC50 is 700 nM.
For the compound `CCOC(=O)c1cnc2sc(-c3ccc(OC)cc3)c(CN(C)Cc3ccccc3)c2c1O`, the IC50 in series [1] was over 20000 nM.
As for `CCOC(=O)c1cn(Cc2ccccc2F)c2sc(-c3ccc(NC(=O)CC)cc3)c(CN(C)Cc3ccccc3)c2c1=O`, the IC50 in series [1] worked out at 0.4 nM.
Turning to `CCOC(=O)c1cn(Cc2ccccc2F)c2sc(-c3ccc(N(C)C(=O)NC)cc3)c(CN(C)Cc3ccccc3)c2c1=O`, in series [1], the IC50 was 2 nM.
In the case of `CC(C)C(=O)c1cn(Cc2c(F)cccc2F)c2sc(-c3ccc(NC(=O)CN)cc3)c(CN(C)Cc3ccccc3)c2c1=O`, in series [1], the IC50 turned out to be 9 nM.
As to `CCOC(=O)c1cn(Cc2ccccc2OC)c2sc(-c3ccc(OC)cc3)c(CNc3ccccc3)c2c1=O`, the inhibition in series [2] was 42%.
Take `CCOC(=O)c1cn(Cc2cccc(F)c2)c2sc(-c3ccc(OC)cc3)c(CN(C)Cc3ccccc3)c2c1=O`: the IC50 in series [1] came to 300 nM.
As for `CCOC(=O)c1cn(C)c2sc(-c3ccc(OC)cc3)c(CN(C)Cc3ccccc3)c2c1=O`, the IC50 in series [1] is 5000 nM.
As for `CCOC(=O)c1cn(Cc2ccc(F)cc2)c2sc(-c3ccc(OC)cc3)c(CN(C)Cc3ccccc3)c2c1=O`, the half-inhibitory concentration (IC50) in series [1] was 400 nM.
As to `CC(C)C(=O)c1cn(Cc2c(F)cccc2F)c2sc(-c3ccc(NC(=O)CO)cc3)c(CN(C)Cc3ccccc3)c2c1=O`, the IC50 in series [1] came to 0.2 nM.
`CCC(=O)c1cn(Cc2c(F)cccc2F)c2sc(-c3ccc(NC(=O)C(C)C)cc3)c(CN(C)Cc3ccccc3)c2c1=O`: the IC50 in series [1] stood at 0.4 nM.
As to `CCOC(=O)c1cn(Cc2cccc(OC)c2)c2sc(-c3ccc(OC)cc3)c(CN(C)Cc3ccccc3)c2c1=O`, the half-maximal inhibitory concentration (IC50) in series [1] came out at 400 nM.
`CCOC(=O)c1cn(Cc2ccccc2)c2sc(-c3ccc(NC(=O)C(C)C)cc3)c(CN(C)Cc3ccccc3)c2c1=O`: in series [1], the IC50 was 0.6 nM.
Take `CCOC(=O)c1cn(Cc2ccccc2)c2sc(-c3cccc(OC)c3)c(CN(C)Cc3ccccc3)c2c1=O`: the IC50 in series [1] is 500 nM.
Still for that read-out and setting: for `CCOC(=O)c1cn(Cc2c(F)cccc2F)c2sc(-c3ccc(NC(=O)CC)cc3)c(CN(C)Cc3ccccc3)c2c1=O` the value was 0.1 nM.
Consider `CCOC(=O)c1cn(Cc2c(F)cccc2F)c2sc(-c3ccc(NC(=O)C(C)C)cc3)c(CN(C)Cc3ccccc3)c2c1=O`, for which the IC50 in series [1] was 0.2 nM.
For `CC(C)C(=O)c1cn(Cc2c(F)cccc2F)c2sc(-c3ccc(NC(=O)C(C)(C)O)cc3)c(CN(C)Cc3ccccc3)c2c1=O`, in series [1], the IC50 amounted to 0.2 nM.
Turning to `CC(C)C(=O)Nc1ccc(-c2sc3c(c2CN(C)Cc2ccccc2)c(=O)c(C(=O)C(C)C)cn3Cc2c(F)cccc2F)cc1`, in series [1], the half-maximal inhibitory concentration (IC50) worked out at 0.2 nM. This compound showed a log distribution coefficient (logD) in series [3] of 6.33.
Regarding `CC(C)C(=O)Nc1ccc(-c2sc3c(c2CN(C)Cc2ccccc2)c(=O)c(C(=O)c2ccccc2)cn3Cc2c(F)cccc2F)cc1`, in series [1], the IC50 was 0.1 nM.
Turning to `CCOC(=O)c1cn(Cc2ccccc2[N+](=O)[O-])c2sc(-c3ccc(OC)cc3)c(CN(C)Cc3ccccc3)c2c1=O`, in series [1], the IC50 was found to be 100 nM.
Take `CCOC(=O)c1cn(Cc2c(F)cccc2F)c2sc(-c3ccc(NC(=O)NC)cc3)c(CN(C)Cc3ccccc3)c2c1=O`: the IC50 in series [1] is 0.06 nM.
Consider `CCOC(=O)c1cn(Cc2ccccc2F)c2sc(-c3ccc(NC(=O)Nc4ccccc4)cc3)c(CN(C)Cc3ccccc3)c2c1=O`, for which the IC50 in series [1] came out at 30 nM.
Take `CCOC(=O)c1cn(Cc2ccccc2OC)c2sc(-c3ccc(OC)cc3)c(C)c2c1=O`: the IC50 in series [1] was found to be 10000 nM.
Consider `CCOC(=O)c1cn(Cc2ccccc2OC)c2sc(-c3ccccc3)c(CN(C)Cc3ccccc3)c2c1=O`, for which the IC50 in series [1] came out at 200 nM.
Regarding `CCOC(=O)c1cn(Cc2ccccc2F)c2sc(-c3ccc(NC(=O)c4ccccc4)cc3)c(CN(C)Cc3ccccc3)c2c1=O`, the IC50 in series [1] was 1 nM.
Turning to `CCOC(=O)c1cn(Cc2ccccc2OC)c2sc(-c3ccc(OC)cc3)c(CNCc3ccccc3)c2c1=O`, in series [1], the IC50 was found to be 2000 nM.
The same measure, in the same setting: with `CCOC(=O)c1cn(Cc2ccccc2OC)c2sc(-c3ccc(OC)cc3)c(CN(C)C)c2c1=O` the figure was 500 nM; with `CCC(=O)Nc1ccc(-c2sc3c(c2CN(C)Cc2ccccc2)c(=O)c(C(=O)NC(C)C)cn3Cc2c(F)cccc2F)cc1`, 8 nM; with `CCOC(=O)c1cn(Cc2ccccc2F)c2sc(-c3ccc(N)cc3)c(CN(C)Cc3ccccc3)c2c1=O`, 40 nM.
Same read-out and setting: for `CCOC(=O)c1cn(Cc2ccccc2F)c2sc(-c3ccc(NC(C)=O)cc3)c(CN(C)Cc3ccccc3)c2c1=O` the value was 2 nM; for `CCOC(=O)c1cn(Cc2ccccc2F)c2sc(-c3ccc(NC(=O)NC)cc3)c(CN(C)Cc3ccccc3)c2c1=O`, 0.07 nM; for `CCOC(=O)c1cn(Cc2ccccc2OC)c2sc(-c3ccc(OC)cc3)c(CN(Cc3ccccc3)C(C)=O)c2c1=O`, 7000 nM.
Regarding `CNC(=O)Nc1ccc(-c2sc3c(c2CN(C)Cc2ccccc2)c(=O)c(C(=O)C(C)C)cn3Cc2c(F)cccc2F)cc1`, the IC50 in series [1] came to 0.1 nM; in series [4], 200 nM; in series [5], 0.07 nM.
`CC(C)C(=O)c1cn(Cc2c(F)cccc2F)c2sc(-c3ccc(NC(=O)C4(O)CC4)cc3)c(CN(C)Cc3ccccc3)c2c1=O`: the results for the half-inhibitory concentration (IC50) in series [1], in series [4] and in series [5] were 0.1 nM, 150 nM and 0.1 nM, respectively.
Take `CCOC(=O)c1cn(Cc2ccccc2C#N)c2sc(-c3ccc(OC)cc3)c(CN(C)Cc3ccccc3)c2c1=O`: in series [1], the IC50 came out at 100 nM.
For the compound `CCOC(=O)c1cn(Cc2ccccc2OC)c2sc(-c3ccc(OC)cc3)c(CN(CC)Cc3ccccc3)c2c1=O`, the 50% inhibitory concentration (IC50) in series [1] is 300 nM.
Consider `CCOC(=O)c1cn(Cc2ccccc2)c2sc(-c3ccc(OC)cc3)c(CN(C)Cc3ccccc3)c2c1=O`, for which, in series [1], the IC50 was 200 nM.
